According to the array DNA melting data of Ke et al. (doi:10.1101/2024.01.08.574731):

Key:
[1] = folding enthalpy; higher = less favourable; fluorescence melt of hairpins on a sequencing array, two-state fit; settings: sodium 0.088 M
In short: (§1)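 In 50 mM Na-HEPES pH 8.0 containing 25 mM NaCl, hairpins from the library on a sequenced MiSeq flow cell were imaged for Cy3 fluorescence at 2.5 °C steps up to 60 °C, with Cy3 and quencher oligos annealed. After normalisation to pre-quench Cy3 and to control constructs, two-state fits with bootstrapping gave melting temperature and folding enthalpy. Four replicates were combined by inverse-variance weighting, and fitted temperatures were shifted up by 9.35 °C to match UV melts.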

[2] = melting temperature; fluorescence melt of hairpins on a sequencing array, two-state fit, raised by 9.35 °C to match UV melts; settings: sodium 0.088 M
In short: as §1

| Sequence | folding enthalpy [1] | Tm [2] |
| --- | --- | --- |
| GGTTTCGAAAGAAGTACC ((((((....)))..))) | -12.7 kcal/mol | 29.8 °C |
| GATCATACTGATGATC ((((((....)))))) | -30.2 kcal/mol | 46.3 °C |
| GTTCCAGGAAACTGAAAC (((.(((....))).))) | -19.4 kcal/mol | 30.4 °C |
| GGCCCCGAAAGGGGAGCC ((((((....)))..))) | -12.8 kcal/mol | 59.1 °C |
| GGACCGCGAAAGCGTCC (((.(((....)))))) | -17.1 kcal/mol | 59.6 °C |
| GTTCCACGAAAGTGAAC (((.(((....)))))) | -17.7 kcal/mol | 41.8 °C |
| GATCGGCCGACCGATC ((((((....)))))) | -34.6 kcal/mol | 57.9 °C |
| GAATCTGGAAACGGATTC (((((.(....).))))) | -35.1 kcal/mol | 44.8 °C |
| GATCACGAAGGTGATC ((((((....)))))) | -32.7 kcal/mol | 65.3 °C |
| GCACTGCGAAAGCGTTGC (((..((....))..))) | -23.6 kcal/mol | 45.3 °C |
| GATGGGGCGAAAGCCATC (((..(((....)))))) | -12 kcal/mol | 38.1 °C |
| AGCTCGAAAGAGCT (((((....))))) | -20.8 kcal/mol | 68.6 °C |
| GGACTAGAAATAGTCC ((((((....)))))) | -33 kcal/mol | 52.9 °C |
| GCGATCACTCGC ((((....)))) | -26 kcal/mol | 47.2 °C |
| GCTCACGAAAGTGAGAGC ((((((....)))..))) | -13.7 kcal/mol | 59 °C |
| GCAAGGCGAAAGCCATGC (((.(((....))).))) | -32.8 kcal/mol | 57.9 °C |
| GGCCTGGGAAACCAAGCC (((.(((....))).))) | -30.1 kcal/mol | 45.4 °C |
| GATCTATGTCTAGATC ((((((....)))))) | -26.6 kcal/mol | 38.5 °C |
| GAACTAGGAAACTAGTCC (.(((((....))))).) | -20.4 kcal/mol | 29.7 °C |
| GTAAGACGAAAGTCGTAC (((.(((....))).))) | -17.8 kcal/mol | 50.4 °C |
| GCGTGCGAAAGCAGCCGC ((((((....)))..))) | -19 kcal/mol | 55.2 °C |
| GCTAGGCGAAAGCGTCGC ((.(.((....)).).)) | -14.3 kcal/mol | 40.3 °C |
| GGCACAGGAAACTGCGCC (((.(((....))).))) | -50.8 kcal/mol | 55.8 °C |

| Sequence | folding enthalpy [1] | Tm [2] |
| --- | --- | --- |
| GCATACGAAAGTAATTGC ((((((....)))..))) | -13.6 kcal/mol | 32.7 °C |
| GGATACGGAAACGTGTTC (.(.(((....))).).) | -18.8 kcal/mol | 32.2 °C |
| GTGTGTGGAAACGTACAC ((((..(....)..)))) | -23.5 kcal/mol | 42 °C |
| GCGTAGCGAAAGCCATGC ((.(.((....)).).)) | -7.22 kcal/mol | 35.6 °C |
| GATCCCTCTCGGGATC ((((((....)))))) | -34.3 kcal/mol | 63.5 °C |
| GCCCCACGAAAGTGCGGC (((.(((....))).))) | -29.6 kcal/mol | 54.3 °C |
| GGTACATCGAAAGATACC (((..(((....)))))) | -11.5 kcal/mol | 29.7 °C |
| GACGGGGAAACCCGTC ((((((....)))))) | -37.9 kcal/mol | 68 °C |
| GCGCCGGCGAAAGCCCGC (((..(((....)))))) | -15.2 kcal/mol | 55.5 °C |
| CGGGACGGAAACGTCCG (((.(((....)))))) | -12.9 kcal/mol | 57.9 °C |
| GCGTCCTTACGC ((((....)))) | -23.6 kcal/mol | 53.6 °C |
| GGTAGGAAACTACC (((((....))))) | -26.5 kcal/mol | 48.2 °C |
| GGTAGCGAAAGCTTGACC ((((((....)))..))) | -13.9 kcal/mol | 35.7 °C |
| GATCAAGAAGTTGATC ((((((....)))))) | -28.2 kcal/mol | 43.9 °C |
| GTCAGCGAAAGCTTGGAC ((((((....)))..))) | -13.9 kcal/mol | 38.2 °C |
| GATCCAGTTCTGGATC ((((((....)))))) | -39.6 kcal/mol | 55.5 °C |
| GGTCTCGGAAACGAGGCC ((.((((....)))).)) | -39.3 kcal/mol | 62.2 °C |
| GGAAGGCGAAAGCCCTCC (((.(((....))).))) | -16.8 kcal/mol | 48.7 °C |
| GTACTGGCGAAAGCCTAC (((..(((....)))))) | -11 kcal/mol | 26.3 °C |
| GCACGGCGAAAGCCAAGC ((..(((....)))..)) | -15.4 kcal/mol | 46.6 °C |
| GCATACGAAAGTAGCTGC ((((((....)))..))) | -23.6 kcal/mol | 48.1 °C |
| GGCAGCGAAAGCTGTGCC ((((((....)))..))) | -13.2 kcal/mol | 51 °C |
| GATCTTATGAAGATC ((((((...)))))) | -28.1 kcal/mol | 42.4 °C |

| Sequence | folding enthalpy [1] | Tm [2] |
| --- | --- | --- |
| GAAGCTGGAAACAGCTTC (((((((....))))))) | -40.9 kcal/mol | 62.7 °C |
| GGCGTAGGAAACTGTGCC (((..((....))..))) | -27 kcal/mol | 39.4 °C |
| GTAACCCGAAAGGGTAC (((.(((....)))))) | -12.5 kcal/mol | 50.1 °C |
| CGTCCGGAAACGGCGACG ((((((....)))..))) | -13.6 kcal/mol | 46.7 °C |
| GTAGAGTCGAAAGACTAC (((..(((....)))))) | -10.8 kcal/mol | 35.1 °C |
| GCTAGCGAAAGCTAAGC ((((((....))).))) | -22.4 kcal/mol | 54.6 °C |
| GCTGTCGAAAGACAAGC ((((((....))).))) | -27.8 kcal/mol | 54.4 °C |
| GACCTCGGAAACGGGGTC ((((.((....)).)))) | -46.4 kcal/mol | 55.9 °C |
| GACAATGGAAACGTTGTC (((((.(....).))))) | -34.7 kcal/mol | 46.5 °C |
| GGTTCTGAAAAGAACC ((((((....)))))) | -33.3 kcal/mol | 59.2 °C |
| GGGCAGACGAAAGTCCCC (((..(((....)))))) | -16.8 kcal/mol | 42.9 °C |
| GATTGCGGAAACGCGATC (((.(((....))).))) | -30.7 kcal/mol | 57.5 °C |
| GTCCAAGGAAACTTGGGC (.(((((....))))).) | -46.6 kcal/mol | 51.1 °C |
| GTCGTGCGAAAGCAGGAC (((.(((....))).))) | -35.9 kcal/mol | 64.5 °C |
| GGGGGTACGAAAGTACCC (((..(((....)))))) | -8.56 kcal/mol | 63.4 °C |
| GCCCCCCGAAAGGGAGGC (((.(((....))).))) | -29.8 kcal/mol | 67 °C |
| GGCAATGGAAACATTGTC (.(((((....))))).) | -33.5 kcal/mol | 48.4 °C |
| GGGCCAGGAAACCGGCCC (((((.(....).))))) | -33.2 kcal/mol | 64 °C |
| GATCATGGCATGATC ((((((...)))))) | -44 kcal/mol | 51.3 °C |
| GCTGACGGAAACGTCAAC (.(((((....))))).) | -14.3 kcal/mol | 43.2 °C |
| GCTTGGCCGAAAGGCAGC (((..(((....)))))) | -14.4 kcal/mol | 46.9 °C |
